In ChEMBL document CHEMBL2346542, “Preliminary biological evaluation and mechanism of action studies of selected 2-arylindoles against glioblastoma” (Bioorg Med Chem, 2013):
The source made the active and inactive calls. The rule behind the calls is not given here.

Tests used:
U-87 MG [1] = assay: Induction of oxidative stress in human U87MG cells assessed as increase in reactive oxygens species generation at 100 uM after 1 hr by H2DCFDA dye based flow cytometry; assay type: functional, cell-based; details: U-87MG ATCC
How it was run: (§1)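 1321N1 (DMEM, 10% FBS, 2 mM glutamine) or U87MG (EMEM, 10% FBS, glutamine, pyruvate, NEAA) cells seeded at 20,000/well and attached overnight. Loaded with 25 µM carboxy-H2DCFDA for 30 min at 37 °C in the dark, then treated for 60 min; TBHP 100 µM was the positive control, vehicle ≤0.5% ethanol/DMSO. Washed in HBSS, trypsinised, then flow cytometry at 488/519 nm.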

1321-N1 [2] = assay: Induction of oxidative stress in human 1321N1 cells assessed as increase in reactive oxygens species generation at 100 uM after 1 hr by H2DCFDA dye based flow cytometry; assay type: functional, cell-based; how it was run: as §1
1321-N1 [3] = assay: Induction of oxidative stress in human 1321N1 cells assessed as increase in reactive oxygens species generation at 500 uM after 1 hr by H2DCFDA dye based flow cytometry; assay type: functional, cell-based
How it was run: (§2)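 Cells at 20,000/well in six-well plates, attached overnight. Loaded with 25 µM carboxy-H2DCFDA for 30 min at 37 °C in the dark, then given compound at 500 µM for 60 min. Positive control TBHP 100 µM. Washed in HBSS, trypsinized, resuspended in PBS, strained. Flow cytometry at FITC ex/em 488/519 nm. Vehicle ≤0.5% ethanol and DMSO.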

U-87 MG [4] = assay: Induction of oxidative stress in human U87MG cells assessed as increase in reactive oxygens species generation at 500 uM after 1 hr by H2DCFDA dye based flow cytometry; assay type: functional, cell-based; details: U-87MG ATCC; how it was run: as §2
U-87 MG [5] = assay: Induction of autophagy in human U87MG cells assessed as acidic vesicular organelle formation at 500 uM after 1 hr by acridine orange based flow cytometry; assay type: functional, cell-based; details: U-87MG ATCC
How it was run: (§3)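 Cells at 20,000/well in six-well plates, attached overnight. Treated with compound at 500 µM for 60 min, then stained with 3 µM acridine orange for 15 min at 37 °C in the dark. Washed in PBS, trypsinized, strained. Red fluorescence read by flow cytometry at ex/em 488/615 nm (PE-Texas Red). Vehicle ≤0.5% ethanol. One of two experiments shown.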

[6] = Antiproliferative activity against human IN1265 cells assessed as inhibition of cell growth after 72 hrs by MTT assay; assay type: functional, cell-based
How it was run: (§4)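 Short-term GBM cultures derived from tumour biopsies, and U251MG, kept in Hams F10 with 10% foetal calf serum at 37 °C without CO2. Cells seeded at 10³ per well and grown 48 h. Then dosed at 0.01–1000 µM in quadruplicate, compound renewed every 24 h, followed by 24 h recovery in compound-free medium. MTT (1 mg/mL) added for 4 h, formazan dissolved in DMSO, OD570 read. IC50 from nonlinear regression vs untreated controls.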

1321-N1 [7] = assay: Induction of autophagy in human 1321N1 cells assessed as acidic vesicular organelle formation at 500 uM after 1 hr by acridine orange based flow cytometry in presence of 5 mM, MA; assay type: functional, cell-based
How it was run: (§5)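 Acridine orange AVO assay as above: compound at 500 µM for 60 min, given together with 3-methyladenine 5 mM dissolved in medium. Then 3 µM acridine orange for 15 min at 37 °C, flow cytometry at ex/em 488/615 nm. Two experiments.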

U-87 MG [8] = assay: Induction of autophagy in human U87MG cells assessed as acidic vesicular organelle formation at 500 uM after 1 hr by acridine orange based flow cytometry in presence of 5 mM, MA; assay type: functional, cell-based; details: U-87MG ATCC; how it was run: as §5
[9] = Antiproliferative activity against human IN1760 cells assessed as inhibition of cell growth after 72 hrs by MTT assay; assay type: functional, cell-based; details: IN1760, 72 h; how it was run: as §4
1321-N1 [10] = assay: Induction of autophagy in human 1321N1 cells assessed as acidic vesicular organelle formation at 500 uM after 1 hr by acridine orange based flow cytometry; assay type: functional, cell-based; how it was run: as §3
U-87MG ATCC = assay: Antiproliferative activity against human U87MG cells assessed as inhibition of cell viability after 48 hrs by MTS assay in presence of 500 uM antioxidant, ascorbic acid; assay type: functional, cell-based
[11] = Antiproliferative activity against human U251MG cells assessed as inhibition of cell growth after 72 hrs by MTT assay; assay type: functional, cell-based; details: U-251, 72 h; how it was run: as §4
[12] = Antiproliferative activity against human IN859 cells assessed as inhibition of cell growth […] by MTS assay; assay type: functional, cell-based
1321-N1 [13] = assay: Antiproliferative activity against human 1321N1 cells assessed as inhibition of cell viability after 48 hrs by MTS assay in presence of 500 uM antioxidant, ascorbic acid; assay type: functional, cell-based
U-87 MG [14] = assay: Induction of oxidative stress in human U87MG cells assessed as reactive oxygens species generation at 500 uM after 1 hr by H2DCFDA dye based flow cytometry in presence of 500 uM antioxidant, ascorbic acid; assay type: functional, cell-based; details: U-87MG ATCC
How it was run: (§6)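 Run as the carboxy-H2DCFDA ROS flow-cytometry assay (25 µM dye for 30 min, then compound at 500 µM for 60 min, read at ex/em 488/519 nm), with ascorbic acid 500 µM added under the same procedure and time point.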

1321-N1 [15] = assay: Induction of oxidative stress in human 1321N1 cells assessed as reactive oxygens species generation at 500 uM after 1 hr by H2DCFDA dye based flow cytometry in presence of 500 uM antioxidant, ascorbic acid; assay type: functional, cell-based; how it was run: as §6
[16] = Antiproliferative activity against human IN1472 cells assessed as inhibition of cell growth after 72 hrs by MTT assay; assay type: functional, cell-based; details: IN1472, 72 h; how it was run: as §4
[17] = Antiproliferative activity against human 1321N1 cells assessed as inhibition of cell growth after 48 hrs by MTS assay; assay type: functional, cell-based
How it was run: (§7)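 1321N1 grown in DMEM with 10% FBS and 2 mM L-glutamine; U87MG in EMEM with 10% FBS, 2 mM L-glutamine, 1 mM pyruvate and 1% NEAA; 37 °C, 5% CO2. Seeded overnight at 3500 (1321N1) or 4000 (U87MG) cells/200 μl, 50–60% confluent. Compound added in quadruplicate for 48 h. MTS reagent added for 60 min, A490 read. IC50 vs vehicle (≤0.5% ethanol or DMSO) by nonlinear regression.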

[18] = Antiproliferative activity against human U87MG cells assessed as inhibition of cell growth after 48 hrs by MTS assay; assay type: functional, cell-based, U-87MG ATCC; how it was run: as §7
[19] = Antiproliferative activity against human U87MG cells assessed as inhibition of cell growth at 400 uM after 48 hrs by MTS assay; assay type: functional, U-87MG ATCC; details: U-87 MG, read-out: GI

Question: With CC(C)(C)OO as the molecule, how does the Activity (U-87 MG [1]) read?
Answer: Its Activity is “Active”.

Question: And the Activity (1321-N1 [2])?
Answer: Its Activity is “Active”.

Question: With OCc1c(-c2ccccc2)[nH]c2ccccc12 as the molecule, how does the Activity (1321-N1 [3]) read?
Answer: Its Activity is “Active”.

Question: And the Activity (U-87 MG [4])?
Answer: Its Activity is “Active”.

Question: With Oc1ccccc1-c1cc2ccccc2[nH]1 [2-(2'-HYDROXYPHENYL)-1H-INDOLE] as the molecule, how does the Activity (U-87 MG [5]) read?
Answer: Its Activity is “Active”.

Question: And the IC50 [6]?
Answer: Its IC50 is 90 µM.

Question: What about the Activity (1321-N1 [7]) of the same molecule?
Answer: The Activity was “inactive”.

Question: And the Activity (U-87 MG [8])?
Answer: Its Activity is “inactive”.

Question: What about the IC50 [9] of the same molecule?
Answer: The IC50 was > 1000 µM.

Question: What about the Activity (1321-N1 [10]) of the same molecule?
Answer: The Activity was “Active”.

Question: What about the inhibition (U-87MG ATCC) of the same molecule?
Answer: The inhibition was “inactive”.

Question: And the IC50 [11]?
Answer: The IC50 was 92 µM.

Question: And the Activity (1321-N1 [3])?
Answer: Its Activity is “Active”.

Question: What about the IC50 [12] of the same molecule?
Answer: The IC50 was 400 µM.

Question: What about the inhibition (1321-N1 [13]) of the same molecule?
Answer: The inhibition was “inactive”.

Question: And the Activity (U-87 MG [14])?
Answer: Its Activity is “inactive”.

Question: What about the Activity (1321-N1 [15]) of the same molecule?
Answer: Its Activity is “inactive”.

Question: And the Activity (U-87 MG [4])?
Answer: Its Activity is “Active”.

Question: What about the IC50 [16] of the same molecule?
Answer: The IC50 was 48 µM.

Question: With COc1ccccc1-c1cc2ccccc2[nH]1 [2-(2'-METHOXYPHENYL)-1H-INDOLE] as the molecule, how does the IC50 ([17]; 1321-n1) read?
Answer: The IC50 was “Not Active”.

Question: What about the IC50 ([18]; u-87mg atcc) of the same molecule?
Answer: Its IC50 is “Not Active”.

Question: And the Activity (1321-N1 [3])?
Answer: The Activity was “inactive”.

Question: What about the Activity (U-87 MG [4]) of the same molecule?
Answer: The Activity was “inactive”.

Question: What does the source list for O=Cc1c(-c2ccccc2)[nH]c2ccccc12 [2-PHENYL-1H-INDOLE-3-CARBALDEHYDE]?
Answer: IC50 ([17]; 1321-n1): Not Active; IC50 ([18]; u-87mg atcc): Not Active

Question: Which IC50 ([17]; 1321-n1) does the source give for c1ccc(-c2cc3ccccc3[nH]2)cc1 [2-PHENYL-1H-INDOLE] here?
Answer: Its IC50 is “Not Active”.

Question: What about the IC50 ([18]; u-87mg atcc) of the same molecule?
Answer: The IC50 was “Not Active”.

Question: What about the Activity (1321-N1 [3]) of the same molecule?
Answer: The Activity was “inactive”.

Question: What about the inhibition of growth at 400 µM [19] of the same molecule?
Answer: Its inhibition of growth at 400 µM is 7%.

Question: And the Activity (U-87 MG [4])?
Answer: The Activity was “inactive”.

Question: Which results are given for OCc1c[nH]c2ccccc12 [INDOLE-3-CARBINOL]?
Answer: IC50 ([17]; Homo sapiens, 1321-N1, 48 h, read-out: IC50): 309 µM; IC50 ([18]; Homo sapiens, U-87 MG, 48 h, read-out: IC50): 526 µM
